# In ChEMBL document CHEMBL2029346, “Discovery and synthesis of hydronaphthoquinones as novel proteasome inhibitors” (J Med Chem, 2012):
# Active and inactive are the calls of the source. The calls are words filed in the database; no cut-off is given here.
# Tests used:
# [1] = Inhibition of chymotrypsin-like activity of proteasome by fluorogenic assay; type: subcellular
# In short: (§1)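 Purified rabbit 20S proteasome; CT-L activity measured by fluorogenic assay. Compounds were first screened for % CT-L inhibition, then dose-response runs gave IC50.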
# [2] = Inhibition of chymotrypsin-like activity of proteasome at 10 uM by fluorogenic assay; type: subcellular; in short: as §1
# [3] = Inhibition of trypsin-like activity of proteasome by fluorogenic assay; type: subcellular
# [4] = Inhibition of chymotrypsin-like activity of proteasome in human MDA-MB-231 cells after 48 hrs
# In short: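 MDA-MB-231 cells exposed to a range of concentrations or DMSO vehicle for 48 h, then lysed (Tris pH 8.0, EDTA, NaCl, 0.5% NP-40). CT-L activity was measured fluorogenically using 5 μg lysate; IC50 derived.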
# [5] = species on record: Oryctolagus cuniculus; test: Irreversible inhibition of rabbit 20S proteasome activity at 10 uM after 30 mins measured after 0.5 to 18 hrs of dialysis
# In short: (§2)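 Compound at 10 μM or 0.1% DMSO was preincubated with 1.5 nM rabbit 20S proteasome in 50 mM Tris-HCl pH 7.6 for 30 min at room temperature. Mixtures were dialysed (3500 MWCO) against the same buffer at 4 °C and sampled at 0, 0.5, 1, 4, 8 and 18 h. CT-L activity was normalized to DMSO control.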
# [6] = test system: MDA-MB-468; test: Antiproliferative activity against human MDA-MB-468 cells after 11 hrs by MTT assay; type: functional, cell-based; settings: MDA-MB-468, 11 h
# In short: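 MDA-MB-468 human breast cancer cells grown in DMEM with 10% FCS and penicillin/streptomycin at 37 °C, 5% CO₂. Cells plated, attached overnight, then exposed to varying compound concentrations or vehicle (DMSO) for 11 h.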
# [7] = Inhibition of chymotrypsin-like activity of proteasome in human MDA-MB-468 cells after 11 hrs by fluorogenic assay in whole cell extracts; settings: MDA-MB-468, 11 h
# [8] = test system: MDA-MB-468; test: Inhibition of chymotrypsin-like activity of proteasome in human MDA-MB-468 cells assessed as accumulation of ubiquitinated cellular proteins after 11 hrs by Western blotting
# In short: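 MDA-MB-468 cells (DMEM, 10% FCS, 37 °C, 5% CO2) given varying concentrations or DMSO for 11 h, then lysed in NP-40 buffer. Lysate (30 μg) was run on SDS-PAGE, transferred to nitrocellulose, probed with anti-ubiquitin, and detected by ECL.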
# [9] = Inhibition of chymotrypsin-like activity of proteasome in human MDA-MB-468 cells after 48 hrs
# In short: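 MDA-MB-468 cells grown in DMEM with 10% FCS, penicillin/streptomycin, at 37 °C in 5% CO2. They were exposed to a range of concentrations or DMSO vehicle for 48 h, lysed in Tris pH 8.0/EDTA/NaCl/0.5% NP-40 for 30 min at 4 °C, and spun at 12000g. CT-L activity was read fluorogenically on 5 μg lysate, with lysate replacing purified proteasome.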
# [10] = species on record: Oryctolagus cuniculus; test: Inhibition of rabbit 20S proteasome activity at 10 uM after 30 mins
# In short: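 Purified rabbit 20S proteasome (1.5 nM final) was preincubated with compound at 10 μM, or 0.1% DMSO vehicle, in 50 mM Tris-HCl pH 7.6 at room temperature for 30 min. Chymotrypsin-like activity was then read by fluorogenic assay before dialysis (t = 0) and normalized to the DMSO control.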
# [11] = Inhibition of trypsin-like activity of proteasome at 10 uM by fluorogenic assay; type: subcellular
# [12] = Inhibition of postglutamylpeptidase hydrolysis-like activity of proteasome by fluorogenic assay; type: subcellular
# [13] = species on record: Oryctolagus cuniculus; test: Irreversible inhibition of rabbit 20S proteasome activity at 10 uM after 30 mins measured after 4 hrs of dialysis; in short: as §2
Structure (SMILES),IC50 [1],inhibition [2],IC50 [3],further results
O=S(=O)(Nc1cc(Sc2nnn[nH]2)c(O)c2ccccc12)c1ccc(Cl)cc1,0.57 µM,> 70%,0.75 µM,–
O=S(=O)(Nc1cc(Sc2ncn[nH]2)c(O)c2ccccc12)c1ccc2ccccc2c1,0.3 µM,> 70%,2 µM,–
O=S(=O)(Nc1cc(Sc2nnn[nH]2)c(O)c2ccccc12)c1ccc(-c2ccc(C(F)(F)F)cc2)cc1,0.88 µM,> 70%,1.14 µM,IC50 [4]: 0.44 µM; inhibition [5]: Active; IC50 [6]: 17 µM; IC50 [7]: 15.6 µM; inhibition [8]: Dose-dependent effect; IC50 [9]: 1.01 µM; inhibition [10]: 73%
CNC(=O)CCSc1cc(NS(=O)(=O)c2cccs2)c2ccccc2c1O,> 5 µM,–,–,–
O=S(=O)(Nc1cc(SCCO)c(O)c2ccccc12)c1cccs1,> 5 µM,–,–,–
O=C(O)c1ccccc1Sc1cc(NS(=O)(=O)c2cccs2)c2ccccc2c1O,4.05 µM,> 70%,–,inhibition [11]: < 70%
O=S(=O)(Nc1cc(Sc2ncn[nH]2)c(O)c2ccccc12)c1cccc2ccccc12,0.65 µM,> 70%,–,inhibition [11]: < 70%
CN(C)C(=O)CCSc1cc(NS(=O)(=O)c2cccs2)c2ccccc2c1O,> 5 µM,–,–,–
O=S(=O)(Nc1cc(Sc2ncn[nH]2)c(O)c2ccccc12)c1ccc(-c2ccc(C(F)(F)F)cc2)cc1,2.47 µM,> 70%,7.2 µM,–
O=S(=O)(Nc1cc(Sc2ncn[nH]2)c(O)c2ccccc12)c1ccc(-c2ccccc2)cc1,0.28 µM,> 70%,4.22 µM,–
O=S(=O)(Nc1cc(Sc2nnn[nH]2)c(O)c2ccccc12)c1ccc(Cl)c(Cl)c1,0.54 µM,> 70%,0.57 µM,–
O=S(=O)(Nc1cc(Sc2nnn[nH]2)c(O)c2ccccc12)c1ccc(Cl)s1,0.63 µM,> 70%,1.1 µM,–
CCCCCc1ccc(S(=O)(=O)Nc2cc(Sc3nnn[nH]3)c(O)c3ccccc23)cc1,0.47 µM,> 70%,1.45 µM,–
O=S(=O)(Nc1cc(Sc2ncn[nH]2)c(O)c2ccccc12)c1ccc(C2CCCCC2)cc1,0.3 µM,> 70%,7 µM,–
CCOc1cc(NS(=O)(=O)c2cccs2)c2ccccc2c1O,> 5 µM,–,–,–
O=S(=O)(Nc1cc(Cl)c(O)c2ccccc12)c1cccs1,> 30 µM,–,–,–
O=C(O)CSc1ccc(NS(=O)(=O)c2cccs2)c2ccccc12,> 100 µM,–,–,–
O=S(=O)(Nc1cc(Sc2nnn[nH]2)c(O)c2ccccc12)c1ccc(-c2ccccn2)s1,0.48 µM,> 70%,1.55 µM,–
O=S(=O)(Nc1cc(Sc2nnn[nH]2)c(O)c2ccccc12)c1ccc2ccccc2c1,0.4 µM,> 70%,1.35 µM,–
O=S(=O)(Nc1cc(Br)c(O)c2ccccc12)c1cccs1,> 30 µM,–,–,–
O=S(=O)(Nc1cc(Sc2nnn[nH]2)c(O)c2ccccc12)c1cccs1,0.51 µM,> 70%,0.2 µM,–
O=C(O)CS(=O)(=O)c1cc(NS(=O)(=O)c2cccs2)c2ccccc2c1O,> 100 µM,–,–,–

Structure (SMILES),IC50 [1],inhibition [2],IC50 [3],further results
O=S(=O)(Nc1ccc(O)c2ccccc12)c1cccs1,> 30 µM,–,–,–
O=S(=O)(Nc1cc(Sc2nnn[nH]2)c(O)c2ccccc12)c1ccc(-c2ccccc2)s1,0.23 µM,> 70%,0.55 µM,–
O=C(O)CCSc1cc(NS(=O)(=O)c2cccs2)c2ccccc2c1O,5.7 µM,–,–,–
O=S(=O)(Nc1cc(Sc2nnn[nH]2)c(O)c2ccccc12)c1ccc(C2CCCCC2)cc1,0.23 µM,> 70%,1.85 µM,–
CCOC(=O)CSc1cc(NS(=O)(=O)c2cccs2)c2ccccc2c1O,> 10 µM,–,–,–
Cn1nnnc1Sc1cc(NS(=O)(=O)c2cccs2)c2ccccc2c1O,4.2 µM,> 70%,–,inhibition [11]: < 70%
O=S(=O)(Nc1cc(Sc2ncn[nH]2)c(O)c2ccccc12)c1ccc(S(=O)(=O)c2ccccc2)s1,1.97 µM,> 70%,–,inhibition [11]: < 70%
COc1ccc(-c2ccc(S(=O)(=O)Nc3cc(Sc4nnn[nH]4)c(O)c4ccccc34)cc2)cc1,0.4 µM,> 70%,2.8 µM,–
O=C(O)CSc1cc(NS(=O)(=O)c2cccs2)c2ccccc2c1O,3 µM,> 70%,–,IC50 [4]: 3.54 µM; inhibition [5]: Active; IC50 [12]: 8.1 µM; inhibition [11]: < 70%; IC50 [9]: 7.22 µM; inhibition [10]: 68%
O=S(=O)(Nc1cc(Sc2nnn[nH]2)c(O)c2ccccc12)c1ccc(Oc2ccccc2)cc1,0.22 µM,> 70%,1.3 µM,–
O=S(=O)(Nc1cc(Sc2ncn[nH]2)c(O)c2ccccc12)c1cccs1,–,> 70%,–,inhibition [11]: < 70%
O=S(=O)(Nc1cc(Sc2ncn[nH]2)c(O)c2ccccc12)c1ccc(-c2ccccc2)s1,0.73 µM,> 70%,2.35 µM,–
O=S(=O)(Nc1cc(Sc2nnn[nH]2)c(O)c2ccccc12)c1ccc(-c2ccc(F)cc2)cc1,0.23 µM,> 70%,2 µM,–
O=S(=O)(Nc1cc(Sc2ncn[nH]2)c(O)c2ccccc12)c1ccc(-c2ccc(F)cc2)cc1,0.18 µM,> 70%,2.37 µM,–
CC(C)C[C@H](NC(=O)[C@H](Cc1ccccc1)NC(=O)c1cnccn1)B(O)O,–,–,–,inhibition [13]: inactive; inhibition [10]: 87%
O=S(=O)(Nc1cc(Sc2nnn[nH]2)c(O)c2ccccc12)c1ccccc1,0.6 µM,> 70%,1.38 µM,–
CCSc1cc(NS(=O)(=O)c2cccs2)c2ccccc2c1O,> 5 µM,–,–,–
O=S(=O)(Nc1cc(Sc2ncn[nH]2)c(O)c2ccccc12)c1ccc(Oc2ccccc2)cc1,0.15 µM,> 70%,4.2 µM,–
O=S(=O)(Nc1cc(Sc2nnn[nH]2)c(O)c2ccccc12)c1ccc(-c2ccccc2)cc1,0.22 µM,> 70%,4.8 µM,–
O=S(=O)(Nc1cc(I)c(O)c2ccccc12)c1cccs1,> 30 µM,–,–,–
O=S(=O)(Nc1cc(Sc2ncn[nH]2)c(O)c2ccccc12)c1ccn(S(=O)(=O)c2ccccc2)c1,1.61 µM,> 70%,–,inhibition [11]: < 70%
O=C(O)COc1cc(NS(=O)(=O)c2cccs2)c2ccccc2c1O,> 100 µM,–,–,–
